Only some compounds are listed: those with a hit (about 3.2% of all), similar ones and a draw of the others.
Biofilm kill mix = clotrimazole potentiators killing C. albicans biofilm, primary screen, 4-compound mixtures. 0.02% of 120,000 active. C. albicans biofilm persisters + clotrimazole, fluorescence viability; primary screen in compound mixtures of four per well. inhibition, % at 7.6 µM. AID 1242, 2008;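 active means inhibition above 30.3% in the primary screen of four-compound pools, then above 30% when the compound was retested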;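 further: compounds exposed to preformed 24 h biofilms for 48 h; 0% = untreated biofilm control and 100% = clotrimazole plus chlorhexidine kill blank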
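Test system: C. albicans biofilms. Buffer or medium: RPMI/MOPS medium, pH 7.0. Timing: 48 h compound exposure at 37 °C. Technique: Alamar Blue fluorescence. Evaluation: percent inhibition of biofilm viability.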
Hck-Nef inh = inhibitors of Nef-activated human Hck kinase, primary screen, biochemical, Z-Lyte FRET, 384-well, Hck-YEEI; AID 463187, 2010; inhibition, % at 20 µM; Tyrosine-protein kinase HCK (Homo sapiens), P08631; 0.68% of 220,000 active; Recombinant Hck-YEEI plus Nef, Z-Lyte FRET kinase assay;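 active means Hck-Nef kinase inhibition above about 50%, limit read from the data; inactive means inhibition below that limit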;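 further: 0% = DMSO with Hck plus Nef and 100% = Hck alone without Nef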
Target sequence (P08631 whole entry, looked up): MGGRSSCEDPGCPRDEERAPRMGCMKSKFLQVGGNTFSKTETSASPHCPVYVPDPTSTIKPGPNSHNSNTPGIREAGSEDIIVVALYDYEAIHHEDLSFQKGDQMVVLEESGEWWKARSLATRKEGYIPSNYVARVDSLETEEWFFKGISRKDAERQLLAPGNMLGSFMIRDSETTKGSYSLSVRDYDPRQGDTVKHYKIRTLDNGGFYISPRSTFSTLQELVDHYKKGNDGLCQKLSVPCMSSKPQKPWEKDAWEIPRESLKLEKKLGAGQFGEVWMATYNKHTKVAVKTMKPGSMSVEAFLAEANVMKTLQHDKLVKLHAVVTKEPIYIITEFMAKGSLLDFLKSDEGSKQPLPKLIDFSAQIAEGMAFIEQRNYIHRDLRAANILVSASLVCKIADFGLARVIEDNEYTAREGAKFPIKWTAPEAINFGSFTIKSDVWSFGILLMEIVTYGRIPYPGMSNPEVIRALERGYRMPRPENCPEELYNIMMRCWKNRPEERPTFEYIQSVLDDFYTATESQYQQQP
Mcl1 Noxa PPI = Mcl-1/Noxa binding inhibitors, primary screen, biochemical, TR-FRET, 1536-well. Induced myeloid leukemia cell differentiation protein Mcl-1 (Homo sapiens), Q07820. TR-FRET Mcl-1/Noxa peptide binding, 2 h. inhibition, % at 21.7 µM. 1.5% of 220,000 active;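 active means compounds that cut the protein-peptide binding signal by more than 50% relative to plate controls in a single-dose test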;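 further: His-tagged Mcl-1 with rhodamine Noxa BH3 peptide and terbium anti-His antibody; 0% = Mcl-1 plus Noxa peptide wells and 100% = peptide-only wells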
14-3-3 Bad inh = inhibitors of 14-3-3 zeta/Bad binding, primary screen, biochemical, TR-FRET, bovine 14-3-3 zeta. 14-3-3 protein zeta/delta (Bos taurus), P63103. TR-FRET 14-3-3zeta/Dy647-pBad peptide displacement, 1 h. inhibition, % at 21.7 µM. 0.71% of 220,000 active;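 active means inhibition above about 70%, limit read from the data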;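 further: 0% = full 14-3-3 plus peptide FRET controls and 100% = background without 14-3-3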
Mcl1 Bid PPI = Mcl-1/Bid binding inhibitors, primary screen, biochemical, TR-FRET, 1536-well | Induced myeloid leukemia cell differentiation protein Mcl-1 (Homo sapiens), Q07820 | inhibition, % at 21.7 µM | 0.97% of 220,000 active | TR-FRET Mcl-1/Bid-Dy647 peptide binding;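 active means compounds that cut the binding signal by more than half at the single screening dose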;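 further: His-tagged Mcl-1 with europium anti-His antibody binding Bid BH3 peptide; 0% = Mcl-1 plus peptide wells and 100% = peptide-only wells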
Bim-Mcl-1 = inhibitors of Bim peptide binding to Mcl-1, primary screen, biochemical, bead-based flow cytometry, multiplex | Induced myeloid leukemia cell differentiation protein Mcl-1 (Homo sapiens), Q07820 | Bim peptide-Mcl-1 binding | inhibition, % at 10 µM | 0.1% of 190,000 active; in the data active means inhibition above about 40%;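 further: 0% = no compound tracer wells and 100% = peptide blocker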
* hit, by the source's call; [ ] = dose if it differs, or a comment.

Cc1cc(NC(=O)NC2CC(=O)N(c3ccc4c(c3)OCCO4)C2)no1 (stereo not drawn) was read as Biofilm kill mix 12, Hck-Nef inh 14, Mcl1 Noxa PPI 6, 14-3-3 Bad inh 1, Mcl1 Bid PPI -2 and Bim-Mcl-1 0.
Screening Cc1cccc2c3nc4ccccc4nc3n(CCCN3C(=O)c4ccccc4C3=O)c12 returned Biofilm kill mix 17, Hck-Nef inh 5, Mcl1 Noxa PPI 14, 14-3-3 Bad inh 1, Mcl1 Bid PPI 73* and Bim-Mcl-1 3.
`CCC(C)C(=O)N1c2ccccc2C(=C2SC(C(=O)OC)=C(C(=O)OC)S2)C(=S)C1(C)C` (stereo not drawn) gave Hck-Nef inh -2, Mcl1 Noxa PPI 27, 14-3-3 Bad inh -9, Mcl1 Bid PPI -13 and Bim-Mcl-1 -5.
For CCC1(C)CC(c2nc(-c3ccc(OC)cc3)cs2)CCS1 (stereo not drawn) the results were Biofilm kill mix 21, Hck-Nef inh 1, Mcl1 Noxa PPI 5, 14-3-3 Bad inh 2, Mcl1 Bid PPI 18 and Bim-Mcl-1 -5.
For CCOc1ccccc1N1CCN(Cc2ccc(Br)s2)CC1 the results were Hck-Nef inh 1, Mcl1 Noxa PPI 21, 14-3-3 Bad inh 76*, Mcl1 Bid PPI 16 and Bim-Mcl-1 -3.
CCNc1ccc(Br)cc(C(=O)/C=C/c2c(Cl)cccc2Cl)c1=O was read as Biofilm kill mix 18, Hck-Nef inh 3, Mcl1 Noxa PPI 102*, 14-3-3 Bad inh 83*[fluorescence artefact?], Mcl1 Bid PPI 46 and Bim-Mcl-1 3.
`COC(=O)c1ccc(Nc2cc(C)nc3ccc(C)cc23)cc1` gave Biofilm kill mix 24, Hck-Nef inh 2, Mcl1 Noxa PPI 48, 14-3-3 Bad inh -6 and Mcl1 Bid PPI 8.
Screening CN1C(=O)/C(=C/c2cn(CC(=O)N3CCCCC3)c3ccccc23)c2ccccc21 returned Hck-Nef inh 1, Mcl1 Noxa PPI 97*, 14-3-3 Bad inh -10, Mcl1 Bid PPI -23 and Bim-Mcl-1 -3.
Screening CCCCn1c(NS(=O)(=O)c2ccccc2)c(S(=O)(=O)c2ccc(C)cc2)c2nc3ccccc3nc21 returned Biofilm kill mix 9, Hck-Nef inh 66*, Mcl1 Noxa PPI 33, 14-3-3 Bad inh 15, Mcl1 Bid PPI 37 and Bim-Mcl-1 8.
`COc1ccc(/C=N/NC(=O)c2ccncc2)cc1[N+](=O)[O-]` gave Biofilm kill mix 17, Hck-Nef inh -37, Mcl1 Noxa PPI 0, 14-3-3 Bad inh -11, Mcl1 Bid PPI -5 and Bim-Mcl-1 0.
Screening O=C1CC(c2cc(F)ccc2F)c2cc3c(cc2N1)CCC3 (stereo not drawn) returned Biofilm kill mix 24, Hck-Nef inh 16, Mcl1 Noxa PPI 6, 14-3-3 Bad inh -6, Mcl1 Bid PPI -17 and Bim-Mcl-1 5.
Cc1cc(SCC(=O)Nc2cccc(S(=O)(=O)N3CCOCC3)c2)nc2ccccc12 was read as Biofilm kill mix -7, Hck-Nef inh 19, Mcl1 Noxa PPI -96, 14-3-3 Bad inh -10, Mcl1 Bid PPI -74 and Bim-Mcl-1 -1.
COc1cccc(OC)c1OCC(O)CN1CCN(c2ccccc2)CC1 (stereo not drawn) was read as Hck-Nef inh -2, Mcl1 Noxa PPI 16, 14-3-3 Bad inh 72*, Mcl1 Bid PPI -25 and Bim-Mcl-1 1.
`O=C(c1ccco1)N1CCN(Cc2cccnc2)CC1` gave Hck-Nef inh 2, Mcl1 Noxa PPI -24, 14-3-3 Bad inh 39, Mcl1 Bid PPI 51* and Bim-Mcl-1 0.
Screening COCCN(CCOC)C(=O)COC(=O)c1ccc(Cl)c(S(=O)(=O)N(C)c2ccccc2)c1 returned Biofilm kill mix 17, Hck-Nef inh 8, Mcl1 Noxa PPI 13, 14-3-3 Bad inh -28, Mcl1 Bid PPI -19 and Bim-Mcl-1 0.
For Cc1cccc(Oc2ncnc3onc(C)c23)c1C the results were Hck-Nef inh 1, Mcl1 Noxa PPI -11, 14-3-3 Bad inh 85*[fluorescence artefact?], Mcl1 Bid PPI 4 and Bim-Mcl-1 -3.
CCOc1ccc2ccccc2c1C(=O)Nc1cc(=O)n(C)c(=O)n1C was read as Hck-Nef inh 1, Mcl1 Noxa PPI 16, 14-3-3 Bad inh 6, Mcl1 Bid PPI 8 and Bim-Mcl-1 -4.
For O=C(Nc1ccc(-c2cnco2)cc1)c1ccccc1 the results were Biofilm kill mix 16, Hck-Nef inh -2, Mcl1 Noxa PPI -12, 14-3-3 Bad inh -7 and Mcl1 Bid PPI -8.
For Cc1ccccc1N1CC(=O)N(c2ccccc2C)CC1=O the results were Hck-Nef inh -16, Mcl1 Noxa PPI -1, 14-3-3 Bad inh 3, Mcl1 Bid PPI -4 and Bim-Mcl-1 0.
COC(=O)c1cc(N=Nc2sc(N)nc2C)cc(C(=O)OC)c1 was read as Biofilm kill mix 25, Hck-Nef inh 18, Mcl1 Noxa PPI 53*, 14-3-3 Bad inh 14 and Mcl1 Bid PPI -5.
O=[N+]([O-])c1cc(CN2CCOCC2)c2cccnc2c1O was read as Biofilm kill mix 12, Hck-Nef inh 26, Mcl1 Noxa PPI 94*, 14-3-3 Bad inh 17, Mcl1 Bid PPI -16 and Bim-Mcl-1 -1.
Cc1ccc2nc(/C(C#N)=C\c3ccc(Oc4ccc(C(F)(F)F)cc4[N+](=O)[O-])cc3)[nH]c2c1 was read as Biofilm kill mix 14, Hck-Nef inh 10, Mcl1 Noxa PPI 51*, 14-3-3 Bad inh -6, Mcl1 Bid PPI -28 and Bim-Mcl-1 -3.
`CCCCCc1ccc(OCCC[n+]2ccccc2)c(CCCCC)c1` gave Biofilm kill mix 4, Hck-Nef inh 2, Mcl1 Noxa PPI -3, 14-3-3 Bad inh 5 and Mcl1 Bid PPI -12.
Screening O=C(N/N=C/c1cc(O)ccc1[N+](=O)[O-])c1ccc2c(c1)OCCO2 returned Biofilm kill mix 9, Hck-Nef inh 11, Mcl1 Noxa PPI -1, 14-3-3 Bad inh -10 and Mcl1 Bid PPI -31.
`Cc1csc2nc(CSc3nc4ccccc4o3)cn12` gave Hck-Nef inh -7, Mcl1 Noxa PPI 51*, 14-3-3 Bad inh 1, Mcl1 Bid PPI 20 and Bim-Mcl-1 -4.
`COc1ccc(-c2cc(=O)oc3c(C)c(O)c(CN(C)C)cc23)cc1` gave Hck-Nef inh 6, Mcl1 Noxa PPI 18, 14-3-3 Bad inh 3, Mcl1 Bid PPI -40 and Bim-Mcl-1 -2.
`Cc1c(C(=O)OCc2ccccc2)[nH]c2c1C(=O)CC(c1ccco1)C2` (stereo not drawn) gave Hck-Nef inh 10, Mcl1 Noxa PPI 61*, 14-3-3 Bad inh 1, Mcl1 Bid PPI 72* and Bim-Mcl-1 -1.
Screening CCCNC(=O)c1ccccc1C(=O)NC1(C(=O)NCCC)CCCC1 returned Biofilm kill mix 26, Hck-Nef inh 22, Mcl1 Noxa PPI -5, 14-3-3 Bad inh 3 and Mcl1 Bid PPI -28.
